Test results as given in ChEMBL document CHEMBL2157880, “Synthesis, antimycobacterial and antibacterial activity of ciprofloxacin derivatives containing a N-substituted benzyl moiety” (2012).
Values after ≈ are worked out from the molar mass of the structure shown.

Columns and labels:
Type in all cases: functional
[1] = system: Mycobacterium tuberculosis; assay: Antimycobacterial activity against Mycobacterium tuberculosis H37Rv ATCC 27294 by microplate alamar blue assay
Summary of the method: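 Microplate Alamar Blue fluorescence assay on strain H37Rv ATCC 27294. MIC was the lowest concentration cutting fluorescence by ≥90% against the mean of replicate bacterium-only controls.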

Staphylococcus aureus [2] = assay: Antibacterial activity against Staphylococcus aureus ATCC 2592 after 18 to 24 hrs by NCCLS method
Summary of the method: (§1)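 Standard NCCLS (M100-S11) MIC testing against Gram-positive and Gram-negative strains. Plates were incubated at 35 °C for 18–24 h. The MIC was read as the lowest concentration giving complete inhibition of visible bacterial growth.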

Staphylococcus aureus [3] = assay: Antibacterial activity against methicillin-sensitive Staphylococcus aureus 10-11 after 18 to 24 hrs by NCCLS method; summary of the method: as §1
Staphylococcus aureus [4] = assay: Antibacterial activity against methicillin-sensitive Staphylococcus aureus 10-13 after 18 to 24 hrs by NCCLS method; summary of the method: as §1
Staphylococcus aureus [5] = assay: Antibacterial activity against methicillin-sensitive Staphylococcus aureus 10-14 after 18 to 24 hrs by NCCLS method; summary of the method: as §1
Staphylococcus aureus [6] = assay: Antibacterial activity against methicillin-resistant Staphylococcus aureus 10-11 after 18 to 24 hrs by NCCLS method
Summary of the method: (§2)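 Incubated at 35 °C for 18–24 h under NCCLS (M100-S11) standards. MIC was read as the lowest concentration giving complete inhibition of visible bacterial growth.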

Staphylococcus aureus [7] = assay: Antibacterial activity against methicillin-resistant Staphylococcus aureus 10-13 after 18 to 24 hrs by NCCLS method; summary of the method: as §2
Staphylococcus aureus [8] = assay: Antibacterial activity against methicillin-resistant Staphylococcus aureus 10-15 after 18 to 24 hrs by NCCLS method; summary of the method: as §2
[9] = system: Staphylococcus epidermidis; assay: Antibacterial activity against methicillin-sensitive Staphylococcus epidermidis 10-11 after 18 to 24 hrs by NCCLS method; summary of the method: as §1
[10] = system: Staphylococcus epidermidis; assay: Antibacterial activity against methicillin-sensitive Staphylococcus epidermidis 10-15 after 18 to 24 hrs by NCCLS method; summary of the method: as §2
[11] = system: Staphylococcus epidermidis; assay: Antibacterial activity against methicillin-resistant Staphylococcus epidermidis 10-10 after 18 to 24 hrs by NCCLS method; summary of the method: as §2
[12] = system: Staphylococcus epidermidis; assay: Antibacterial activity against methicillin-resistant Staphylococcus epidermidis 10-13 after 18 to 24 hrs by NCCLS method; summary of the method: as §2
Enterococcus faecalis [13] = assay: Antibacterial activity against Enterococcus faecalis 10-5 after 18 to 24 hrs by NCCLS method; summary of the method: as §1
Enterococcus faecalis [14] = assay: Antibacterial activity against Enterococcus faecalis 10-6 after 18 to 24 hrs by NCCLS method; summary of the method: as §1
Enterococcus faecalis [15] = assay: Antibacterial activity against Enterococcus faecalis 10-7 after 18 to 24 hrs by NCCLS method; summary of the method: as §1
Enterococcus faecium [16] = assay: Antibacterial activity against Enterococcus faecium 10-6 after 18 to 24 hrs by NCCLS method; summary of the method: as §1
Enterococcus faecium [17] = assay: Antibacterial activity against Enterococcus faecium 10-9 after 18 to 24 hrs by NCCLS method; summary of the method: as §1
Streptococcus pneumoniae [18] = assay: Antibacterial activity against Streptococcus pneumoniae 10-1 after 18 to 24 hrs by NCCLS method; summary of the method: as §1
Streptococcus pneumoniae [19] = assay: Antibacterial activity against Streptococcus pneumoniae 10-6 after 18 to 24 hrs by NCCLS method; summary of the method: as §1
Escherichia coli [20] = assay: Antibacterial activity against Escherichia coli ATCC 25922 after 18 to 24 hrs by NCCLS method; summary of the method: as §1
Escherichia coli [21] = assay: Antibacterial activity against Escherichia coli 10-1 after 18 to 24 hrs by NCCLS method; summary of the method: as §1
Escherichia coli [22] = assay: Antibacterial activity against Escherichia coli 10-2 after 18 to 24 hrs by NCCLS method; summary of the method: as §1
Escherichia coli [23] = assay: Antibacterial activity against Escherichia coli 10-3 after 18 to 24 hrs by NCCLS method; summary of the method: as §1
Escherichia coli [24] = assay: Antibacterial activity against extended spectrum beta-lactamases producing Escherichia coli 10-2 after 18 to 24 hrs by NCCLS method; summary of the method: as §1
Escherichia coli [25] = assay: Antibacterial activity against extended spectrum beta-lactamases producing Escherichia coli 10-3 after 18 to 24 hrs by NCCLS method; summary of the method: as §1
Escherichia coli [26] = assay: Antibacterial activity against extended spectrum beta-lactamases producing Escherichia coli 10-4 after 18 to 24 hrs by NCCLS method; summary of the method: as §1
Klebsiella pneumoniae [27] = assay: Antibacterial activity against Klebsiella pneumoniae 10-2 after 18 to 24 hrs by NCCLS method; summary of the method: as §1
Klebsiella pneumoniae [28] = assay: Antibacterial activity against Klebsiella pneumoniae 10-3 after 18 to 24 hrs by NCCLS method; summary of the method: as §1
Klebsiella pneumoniae [29] = assay: Antibacterial activity against Klebsiella pneumoniae 10-4 after 18 to 24 hrs by NCCLS method; summary of the method: as §1
Klebsiella pneumoniae [30] = assay: Antibacterial activity against extended spectrum beta-lactamases producing Klebsiella pneumoniae 10-1 after 18 to 24 hrs by NCCLS method; summary of the method: as §1
Klebsiella pneumoniae [31] = assay: Antibacterial activity against extended spectrum beta-lactamases producing Klebsiella pneumoniae 10-2 after 18 to 24 hrs by NCCLS method; summary of the method: as §1
Klebsiella pneumoniae [32] = assay: Antibacterial activity against extended spectrum beta-lactamases producing Klebsiella pneumoniae 10-3 after 18 to 24 hrs by NCCLS method; summary of the method: as §1
Pseudomonas aeruginosa [33] = assay: Antibacterial activity against Pseudomonas aeruginosa 10-5 after 18 to 24 hrs by NCCLS method; summary of the method: as §1
Pseudomonas aeruginosa [34] = assay: Antibacterial activity against Pseudomonas aeruginosa 10-9 after 18 to 24 hrs by NCCLS method; summary of the method: as §1
Pseudomonas aeruginosa [35] = assay: Antibacterial activity against Pseudomonas aeruginosa 10-12 after 18 to 24 hrs by NCCLS method; summary of the method: as §1
Pseudomonas aeruginosa [36] = assay: Antibacterial activity against Pseudomonas aeruginosa 10-15 after 18 to 24 hrs by NCCLS method; summary of the method: as §1
Pseudomonas aeruginosa [37] = assay: Antibacterial activity against Pseudomonas aeruginosa 10-18 after 18 to 24 hrs by NCCLS method; summary of the method: as §1
Pseudomonas aeruginosa [38] = assay: Antibacterial activity against Pseudomonas aeruginosa 10-20 after 18 to 24 hrs by NCCLS method; summary of the method: as §1

`COc1ccc(CN2CCN(c3cc4c(cc3F)c(=O)c(C(=O)O)cn4C3CC3)CC2)cc1OC` gave an MIC [1] of 16 µg/mL (≈ 33.2 µM), an MIC (Staphylococcus aureus [2]) of 0.125 µg/mL (≈ 0.26 µM) and an MIC (Staphylococcus aureus [3]) of 0.125 µg/mL (≈ 0.26 µM). For the same compound, the MIC (Staphylococcus aureus [4]) was 0.125 µg/mL (≈ 0.26 µM), the MIC (Staphylococcus aureus [5]) was 0.25 µg/mL (≈ 0.519 µM) and the MIC (Staphylococcus aureus [6]) was 32 µg/mL (≈ 66.5 µM). The MIC (Staphylococcus aureus [7]) was 64 µg/mL (≈ 133 µM), the MIC (Staphylococcus aureus [8]) was 16 µg/mL (≈ 33.2 µM) and the MIC [9] was 4 µg/mL (≈ 8.31 µM). The MIC [10] was 8 µg/mL (≈ 16.6 µM), the MIC [11] was 8 µg/mL (≈ 16.6 µM) and the MIC [12] was 32 µg/mL (≈ 66.5 µM). The MIC (Enterococcus faecalis [13]) was 8 µg/mL (≈ 16.6 µM), the MIC (Enterococcus faecalis [14]) was > 128 µg/mL and the MIC (Enterococcus faecalis [15]) was 64 µg/mL (≈ 133 µM). It also gave an MIC (Enterococcus faecium [16]) of 4 µg/mL (≈ 8.31 µM), an MIC (Enterococcus faecium [17]) of 64 µg/mL (≈ 133 µM) and an MIC (Streptococcus pneumoniae [18]) of 2 µg/mL (≈ 4.15 µM). For the same compound, the MIC (Streptococcus pneumoniae [19]) was 32 µg/mL (≈ 66.5 µM), the MIC (Escherichia coli [20]) was 0.5 µg/mL (≈ 1.04 µM) and the MIC (Escherichia coli [21]) was > 128 µg/mL. For the same compound, the MIC (Escherichia coli [22]) was 16 µg/mL (≈ 33.2 µM), the MIC (Escherichia coli [23]) was 64 µg/mL (≈ 133 µM) and the MIC (Escherichia coli [24]) was > 128 µg/mL. For the same compound, the MIC (Escherichia coli [25]) was > 128 µg/mL, the MIC (Escherichia coli [26]) was 64 µg/mL (≈ 133 µM) and the MIC (Klebsiella pneumoniae [27]) was > 128 µg/mL. The MIC (Klebsiella pneumoniae [28]) was 16 µg/mL (≈ 33.2 µM), the MIC (Klebsiella pneumoniae [29]) was > 128 µg/mL and the MIC (Klebsiella pneumoniae [30]) was > 128 µg/mL. The MIC (Klebsiella pneumoniae [31]) was > 128 µg/mL, the MIC (Klebsiella pneumoniae [32]) was > 128 µg/mL and the MIC (Pseudomonas aeruginosa [33]) was 32 µg/mL (≈ 66.5 µM). The MIC (Pseudomonas aeruginosa [34]) was 64 µg/mL (≈ 133 µM), the MIC (Pseudomonas aeruginosa [35]) was 32 µg/mL (≈ 66.5 µM) and the MIC (Pseudomonas aeruginosa [36]) was 32 µg/mL (≈ 66.5 µM). It also gave an MIC (Pseudomonas aeruginosa [37]) of 64 µg/mL (≈ 133 µM) and an MIC (Pseudomonas aeruginosa [38]) of 128 µg/mL (≈ 266 µM).

Work on `COc1cccc(CN2CCN(c3cc4c(cc3F)c(=O)c(C(=O)O)cn4C3CC3)CC2)c1OC` yielded an MIC [1] of 2 µg/mL (≈ 4.15 µM), an MIC (Staphylococcus aureus [2]) of 0.06 µg/mL (≈ 0.125 µM) and an MIC (Staphylococcus aureus [3]) of 0.03 µg/mL (≈ 0.0623 µM). For the same compound, the MIC (Staphylococcus aureus [4]) was 0.03 µg/mL (≈ 0.0623 µM), the MIC (Staphylococcus aureus [5]) was 0.125 µg/mL (≈ 0.26 µM) and the MIC (Staphylococcus aureus [6]) was 16 µg/mL (≈ 33.2 µM). The MIC (Staphylococcus aureus [7]) was 32 µg/mL (≈ 66.5 µM), the MIC (Staphylococcus aureus [8]) was 16 µg/mL (≈ 33.2 µM) and the MIC [9] was 0.25 µg/mL (≈ 0.519 µM). The MIC [10] was 8 µg/mL (≈ 16.6 µM), the MIC [11] was 8 µg/mL (≈ 16.6 µM) and the MIC [12] was 32 µg/mL (≈ 66.5 µM). The MIC (Enterococcus faecalis [13]) was 8 µg/mL (≈ 16.6 µM), the MIC (Enterococcus faecalis [14]) was > 128 µg/mL and the MIC (Enterococcus faecalis [15]) was 32 µg/mL (≈ 66.5 µM). It also gave an MIC (Enterococcus faecium [16]) of 4 µg/mL (≈ 8.31 µM), an MIC (Enterococcus faecium [17]) of 32 µg/mL (≈ 66.5 µM) and an MIC (Streptococcus pneumoniae [18]) of 2 µg/mL (≈ 4.15 µM). For the same compound, the MIC (Streptococcus pneumoniae [19]) was 32 µg/mL (≈ 66.5 µM), the MIC (Escherichia coli [20]) was 0.5 µg/mL (≈ 1.04 µM) and the MIC (Escherichia coli [21]) was > 128 µg/mL. For the same compound, the MIC (Escherichia coli [22]) was 32 µg/mL (≈ 66.5 µM), the MIC (Escherichia coli [23]) was > 128 µg/mL and the MIC (Escherichia coli [24]) was > 128 µg/mL. For the same compound, the MIC (Escherichia coli [25]) was > 128 µg/mL, the MIC (Escherichia coli [26]) was 128 µg/mL (≈ 266 µM) and the MIC (Klebsiella pneumoniae [27]) was > 128 µg/mL. For the same compound, the MIC (Klebsiella pneumoniae [28]) was 16 µg/mL (≈ 33.2 µM), the MIC (Klebsiella pneumoniae [29]) was > 128 µg/mL and the MIC (Klebsiella pneumoniae [30]) was > 128 µg/mL. For the same compound, the MIC (Klebsiella pneumoniae [31]) was > 128 µg/mL, the MIC (Klebsiella pneumoniae [32]) was > 128 µg/mL and the MIC (Pseudomonas aeruginosa [33]) was 32 µg/mL (≈ 66.5 µM). The MIC (Pseudomonas aeruginosa [34]) was 64 µg/mL (≈ 133 µM), the MIC (Pseudomonas aeruginosa [35]) was 32 µg/mL (≈ 66.5 µM) and the MIC (Pseudomonas aeruginosa [36]) was 32 µg/mL (≈ 66.5 µM). The MIC (Pseudomonas aeruginosa [37]) was 64 µg/mL (≈ 133 µM) and the MIC (Pseudomonas aeruginosa [38]) was 128 µg/mL (≈ 266 µM).
